Experiments:
Assay type in all cases: tissue-based
Settings in all cases: Trachea
Cavia porcellus [1] = organism: Cavia porcellus; test: Antagonist activity at beta adrenergic receptor in guinea pig tracheal strips assessed as inhibition of 10^-6 M isoproterenol-induced tracheal relaxation incubated 1 hr prior to testing
Procedure, shortened: (§1)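 Guinea pig tracheal strips in 10-mL baths, precontracted with carbachol 10^-7 M. Two cumulative isoproterenol dose-response curves per strip: control, then a 1 h wash, then antagonist added 1 h before the second curve. Dose ratio is the antilog of the difference in −log molar isoproterenol ED50. Apparent K_B = [antagonist]/(dose ratio − 1), using three antagonist concentrations (Furchgott).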

Cavia porcellus [2] = organism: Cavia porcellus; test: Antagonist activity at beta adrenergic receptor in guinea pig tracheal strips assessed as inhibition of isoproterenol-induced tracheal relaxation incubated 1 hr prior to testing; procedure, shortened: as §1
Cavia porcellus [3] = organism: Cavia porcellus; test: Antagonist activity at beta adrenergic receptor in guinea pig tracheal strips assessed as inhibition of 10^-7 M isoproterenol-induced tracheal relaxation incubated 1 hr prior to testing; procedure, shortened: as §1
Cavia porcellus [4] = organism: Cavia porcellus; test: Antagonist activity at beta adrenergic receptor in guinea pig tracheal strips assessed as inhibition of 10^-5 M isoproterenol-induced tracheal relaxation incubated 1 hr prior to testing; procedure, shortened: as §1

SMILES	Kb (Cavia porcellus [1])	inhibition (Cavia porcellus [2])	Kb (Cavia porcellus [3])	Kb (Cavia porcellus [4])
C=CCOc1ccccc1OCC(O)CNC(C)C (stereo unspecified)	5.81 nM	Dose-dependent effect	2.61 nM	–
C=CCOc1ccc(O)cc1OCC(O)CNC(C)C (stereo unspecified)	37.9 nM	Dose-dependent effect	34.8 nM	101 nM
C=CCOc1cc(O)ccc1OCC(O)CNC(C)C (stereo unspecified)	45.5 nM	Dose-dependent effect	26.5 nM	122 nM
